Laboratory results as given in PMC8753982 (ACS chemical neuroscience, 2019).
“Also recorded” adds a separate entry of the source.

What was measured:
[1] = target: T1, endogenous mGlu5 in striatal neurons (Rattus norvegicus, UniProt P31424); test: Single cell Ca2+ imaging; format: cell-based; conditions: for effect on Quis-mediated Ca2+ responses (intracellular mGlu5): compound at 1, 5, 10 μM; for effect on single cell intracellular responses at 10-fold IC50: at 10-fold their IC50 values (refs 20, 25)
Method in brief: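 Primary striatal cultures from 1-day-old neonatal rat pups, on gridded glass dishes, loaded with 5 μM Oregon Green 488 BAPTA-AM. Cultures were preincubated with 20 μM CPCCOEt (mGlu1 antagonist) plus 25 μM AMPA receptor antagonist, then imaged by confocal microscopy during agonist (Quis 10 μM) and NAM (1, 5, 10 μM) exposure. Signals were taken as fractional fluorescence change over basal and normalized to Quis response (% Quis).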

mGlu5 (mGlu5/HEK cells) = test: Single cell Ca2+ imaging; format: cell-based; conditions: for effect on DHPG-induced oscillatory Ca2+ response: DHPG 100 μM, NAM applied after agonist at 1, 5, 10 μM; for effect of NAM pretreatment on DHPG or Quis-mediated Ca2+ responses: DHPG 100 μM or Quis 10 μM
[2] = target: T2, endogenous mGlu5 in hippocampal neurons (Rattus norvegicus, UniProt P31424); test: Fluorescence-based Ca2+ flux assay with a microplate reader; format: cell-based
mGlu5 = conditions: read-out: published IC50; cited from earlier work
[3] = target: mGlu5 (mGlu5/HEK stable cell line) (Rattus norvegicus, UniProt P31424); test: Fluorescence-based Ca2+ flux assay with a microplate reader; format: cell-based; conditions: for LLE: LLE = pIC50 − log P (consensus log Po/w Table 1, IC50 Table 3)
[4] = target: endogenous mGlu5 in cortical neurons (Rattus norvegicus, UniProt P31424); test: as above; format: cell-based
[5] = target: T1, endogenous mGlu5 in striatal neurons; test: as above; format: cell-based
[6] = tested on: mGlu5 (mGlu5/HEK stable cell line); test: as above; format: cell-based; conditions: LLE = pIC50 − log P (consensus log Po/w Table 1, IC50 Table 3)
[7] = target: T2, endogenous mGlu5 in hippocampal neurons; test: Single cell Ca2+ imaging; format: cell-based; conditions: pretreatment 1 μM, Quis 10 μM

T2 sequence (P31424 21-1203): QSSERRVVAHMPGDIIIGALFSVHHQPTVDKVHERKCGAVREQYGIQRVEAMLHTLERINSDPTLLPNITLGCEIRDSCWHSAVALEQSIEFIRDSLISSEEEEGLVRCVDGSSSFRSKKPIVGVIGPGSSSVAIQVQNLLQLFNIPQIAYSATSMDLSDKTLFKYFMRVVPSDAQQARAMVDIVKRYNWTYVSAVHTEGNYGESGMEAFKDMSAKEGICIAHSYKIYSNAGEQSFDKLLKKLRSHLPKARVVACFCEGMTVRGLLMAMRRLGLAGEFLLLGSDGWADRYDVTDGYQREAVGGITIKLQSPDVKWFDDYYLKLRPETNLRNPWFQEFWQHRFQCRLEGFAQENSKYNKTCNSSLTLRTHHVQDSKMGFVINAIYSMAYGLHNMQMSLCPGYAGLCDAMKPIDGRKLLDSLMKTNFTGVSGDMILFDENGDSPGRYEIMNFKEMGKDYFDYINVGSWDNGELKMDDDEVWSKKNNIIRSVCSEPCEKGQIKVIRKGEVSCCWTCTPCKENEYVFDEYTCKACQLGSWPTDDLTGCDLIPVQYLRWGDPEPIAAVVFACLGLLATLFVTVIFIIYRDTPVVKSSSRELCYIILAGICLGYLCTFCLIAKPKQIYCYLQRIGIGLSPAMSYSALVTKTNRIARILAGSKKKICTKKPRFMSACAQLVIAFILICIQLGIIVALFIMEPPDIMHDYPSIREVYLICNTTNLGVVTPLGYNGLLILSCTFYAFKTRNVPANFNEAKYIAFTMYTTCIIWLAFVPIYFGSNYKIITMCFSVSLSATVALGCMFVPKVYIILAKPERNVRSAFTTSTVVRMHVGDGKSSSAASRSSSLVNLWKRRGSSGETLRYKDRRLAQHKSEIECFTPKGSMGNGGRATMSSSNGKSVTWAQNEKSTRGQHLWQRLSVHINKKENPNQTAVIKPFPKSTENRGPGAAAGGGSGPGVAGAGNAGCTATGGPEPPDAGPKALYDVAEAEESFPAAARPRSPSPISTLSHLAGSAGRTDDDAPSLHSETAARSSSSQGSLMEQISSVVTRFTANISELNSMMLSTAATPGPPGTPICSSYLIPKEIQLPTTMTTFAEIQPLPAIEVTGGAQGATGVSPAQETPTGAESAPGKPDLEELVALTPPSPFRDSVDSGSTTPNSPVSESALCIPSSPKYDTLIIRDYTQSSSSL
Chain of endogenous mGlu5 in cortical neurons (P31424 21-1203): as above
T1 sequence (P31424 21-1203): as above
Chain of mGlu5 (mGlu5/HEK stable cell line) (Rattus norvegicus, UniProt P31424) (P31424 21-1203): as above
Chain of mGlu5 (mGlu5/HEK stable cell line) (P31424 21-1203): as above

NC(CC1c2ccccc2Sc2ccccc21)(C(=O)O)C1CC(C(=O)O)C1 (mixture of isomers) [LY393053, 2-Amino-2-(3-cis/trans-carboxycyclobutyl)-3-(9H-thioxanthen-9-yl) propionic acid]
effect on Quis-mediated Ca2+ responses (intracellular mGlu5) ([1]; striatal neurons, Quis 10 μM): neither 5MPEP,[34] a neutral allosteric modulator, nor LY393053 affected Quis-induced Ca^2+ rises

Cc1cccnc1C#Cc1ccccc1 [5MPEP, 5-methyl-6-(phenylethynyl)-pyridine]
effect on Quis-mediated Ca2+ responses (intracellular mGlu5) ([1]; striatal neurons, Quis 10 μM): neither 5MPEP,[34] a neutral allosteric modulator, nor LY393053 affected Quis-induced Ca^2+ rises

COC(=O)N1CC[C@@H]2[C@H]1CCC[C@@]2(O)C#Cc1cccc(C)c1 [AFQ056, methyl (3aR,4S,7aR)-4-hydroxy-4-[(3-methylphenyl)ethynyl]octahydro-1H-indole-1-carboxylate]
effect on Quis-mediated Ca2+ responses (intracellular mGlu5) ([1]; striatal neurons, Quis 10 μM): neither 1, 5, nor 10 μM AFQ056 blocked Quis-mediated Ca^2+ responses; also recorded: did not completely block; also recorded: fails to block
effect on DHPG-induced Ca2+ response ([1]; striatal neurons, pre- or post-treatment, cell-surface only agonist DHPG): blocked
effect on DHPG-induced oscillatory Ca2+ response (mGlu5 (mGlu5/HEK cells)): inhibited; also recorded: blocked
effect on Quis-induced Ca2+ response (mGlu5 (mGlu5/HEK cells); Quis 10 μM, NAM at 1, 5, 10 μM): inhibited; also recorded: blocked
effect of NAM pretreatment on DHPG or Quis-mediated Ca2+ responses (mGlu5 (mGlu5/HEK cells)): completely blocked
IC50 [2]: 0.257 ± 0.0274 µM
IC50 (mGlu5): 0.03 µM
LLE [3]: 4.57
IC50 [4]: 0.27 ± 0.073 µM
IC50 [5]: 9.44 ± 3.78 µM
fold shift of IC50 between mGlu5/HEK cells and striatal cultures [5]: 250 fold

C[C@@H](Oc1nnc(-c2ccncc2)n1C)c1cc(-c2cccc(Cl)c2)on1 [AZD2066, 4-[5-[(1R)-1-[5-(3-chlorophenyl)-3-isoxazolyl]ethoxy]-4-methyl-4H-1,2,4-triazol-3-yl]pyridine]
effect on single cell intracellular responses at 10-fold IC50 [1]: did not block
effect on Quis-mediated Ca2+ responses (intracellular mGlu5) ([1]; striatal neurons, Quis 10 μM): less effective
effect on DHPG-induced oscillatory Ca2+ response (mGlu5 (mGlu5/HEK cells)): blocked
effect of NAM pretreatment on DHPG or Quis-mediated Ca2+ responses (mGlu5 (mGlu5/HEK cells)): completely blocked
IC50 [2]: 0.0962 ± 0.0178 µM
LLE [6]: 4.29
IC50 [4]: 0.38 ± 0.078 µM
IC50 [5]: 3.56 ± 0.52 µM

N[C@H](C(=O)O)c1cc(O)cc(O)c1 [DHPG, (S)-3,5-dihydroxyphenylglycine]
maximum DHPG-induced Ca2+ increase, % of the Quis-induced response ([5]; plate reader, cell type not given): 15–20%

CN1CC(=O)N=C1NC(=O)Nc1cccc(Cl)c1 [Fenobam, N-(3-chlorophenyl)-N′-(4,5-dihydro-1-methyl-4-oxo-1H-imidazol-2-yl)urea]
effect on single cell intracellular responses at 10-fold IC50 [1]: did not block
effect on Quis-mediated Ca2+ responses (intracellular mGlu5) ([1]; striatal neurons, Quis 10 μM): less effective
effect on Quis-induced Ca2+ response at 1 μM NAM ([1]; striatal, pretreatment 1 μM, Quis 10 μM): less effective
effect on DHPG-induced oscillatory Ca2+ response (mGlu5 (mGlu5/HEK cells)): blocked
effect on Quis-induced Ca2+ response at 1 μM NAM (mGlu5 (mGlu5/HEK cells); pretreatment 1 μM, Quis 10 μM): less effective
effect of NAM pretreatment on DHPG or Quis-mediated Ca2+ responses (mGlu5 (mGlu5/HEK cells)): completely blocked
IC50 [2]: 0.442 ± 0.15 µM
LLE [3]: 5.50
effect on Quis-induced Ca2+ response at 1 μM NAM [7]: less effective
IC50 [4]: 0.807 ± 0.0535 µM
LLE ([4]; cortical, LLE = pIC50 − log P (consensus log Po/w Table 1, IC50 Table 3)): 2.94
IC50 [5]: 2.93 ± 0.48 µM
fold shift of IC50 between mGlu5/HEK cells and striatal cultures [5]: 16 fold

Cc1cccc(C#Cc2ccccc2)n1 [MPEP, 2-methyl-6-(phenylethynyl)pyridine]
effect on DHPG-induced oscillatory Ca2+ response (mGlu5 (mGlu5/HEK cells)): blocked
effect of NAM pretreatment on DHPG or Quis-mediated Ca2+ responses (mGlu5 (mGlu5/HEK cells)): completely blocked

N[C@@H](Cn1oc(=O)[nH]c1=O)C(=O)O [Quis, Quisqualate]
EC50 [2]: 0.122 ± 0.0121 µM
Quis EC80 ([2]; hippocampal): 0.515 ± 0.0514 µM
fold difference in potency, Quis with versus without LY393053 ([2]; hippocampus, LY393053 20 μM): ~1.8 fold
Quis EC80 [3]: 0.125 ± 0.0323 µM
EC50 [4]: 0.168 ± 0.0558 µM
fold difference in potency, Quis with versus without LY393053 ([4]; cortex, LY393053 20 μM): ~1.8 fold
Quis EC80 ([4]; cortical): 0.67 ± 0.223 µM
EC50 [5]: 1.31 ± 0.36 µM
fold difference in EC50 between the cortical and hippocampal neurons and the striatum, respectively ([5]; Quis): 8–10 fold
fold difference in the EC50 for Quis in HEK cells versus striatal neurons ([5]; mGlu5/HEK versus endogenous mGlu5-expressing striatal neurons): 42 fold
Quis EC80 ([5]; striatal): 5.25 ± 1.43 µM
difference in EC50 between cell surface and intracellular mGlu5 ([5]; striatum, Quis with versus without LY393053 20 μM): no difference in EC50

Cc1nc(C#Cc2ccnc(Cl)c2)c(C)n1-c1ccc(F)cc1 [RG7090, 2-chloro-4-((1-(4-fluorophenyl)-2,5-dimethyl-1H-imidazol-4-yl)ethynyl)pyridine]
effect on Quis-mediated Ca2+ responses (intracellular mGlu5) ([1]; striatal neurons, Quis 10 μM): most effective; also recorded: very effective
effect on DHPG-induced oscillatory Ca2+ response (mGlu5 (mGlu5/HEK cells)): blocked
effect of NAM pretreatment on DHPG or Quis-mediated Ca2+ responses (mGlu5 (mGlu5/HEK cells)): completely blocked
IC50 [2]: 0.00897 ± 0.0034 µM
LLE [6]: 4.59
IC50 [4]: 0.0802 ± 0.0168 µM
fold difference of potency in cortical neurons versus HEK cells [4]: 45 fold
IC50 [5]: 0.062 ± 0.0175 µM
